Source: PubChem BioAssay (The Scripps Research Institute Molecular Screening Center)
CHRM4 PAM: potentiates acetylcholine response at human M4 receptor. P08173. 360,000 compounds, 0.4% hits. CHO-K1 hM4/Gqi5, Fluo-8 calcium fluorescence, ACh EC20; 0% = ACh EC20, 100% = maximal ACh. AID 624126. activation, % at 3 µM;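 active means activation above its plate's cutoff, the mean activation of sample wells plus 3 SD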
Target sequence (P08173 whole entry, looked up): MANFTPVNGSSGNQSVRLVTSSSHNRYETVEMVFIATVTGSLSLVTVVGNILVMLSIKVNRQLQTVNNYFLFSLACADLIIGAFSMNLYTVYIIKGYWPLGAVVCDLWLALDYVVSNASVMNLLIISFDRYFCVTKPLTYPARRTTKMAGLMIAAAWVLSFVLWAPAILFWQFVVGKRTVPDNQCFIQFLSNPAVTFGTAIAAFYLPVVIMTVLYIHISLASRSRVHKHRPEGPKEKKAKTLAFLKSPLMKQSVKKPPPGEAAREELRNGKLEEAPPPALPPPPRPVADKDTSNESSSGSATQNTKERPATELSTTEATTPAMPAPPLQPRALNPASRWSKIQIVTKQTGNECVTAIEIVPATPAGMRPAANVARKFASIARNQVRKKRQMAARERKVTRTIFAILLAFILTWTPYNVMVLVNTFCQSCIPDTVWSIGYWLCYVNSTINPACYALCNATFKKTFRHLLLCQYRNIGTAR
CHRM4 antagonist: CHRM4 antagonism in calcium assay; P08173; CHO-hM4 cells, ACh EC80, Fluo-8 calcium fluorescence; inhibition, % at 3 µM; 360,000 compounds, 0.73% hits; AID 624125;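 active means inhibition above its plate's cutoff, the mean inhibition of sample wells plus 3 SD, cut at about 27% in these data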
M4 ag: agonists of human muscarinic M4 receptor (CHRM4); P08173; CHO-K1 hM4/Gqi5, Fluo-8 calcium fluorescence; vehicle 0%, full acetylcholine response 100%; activation, % at 3 µM; 360,000 compounds, 0.14% hits; AID 624127;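 active means activation above the run mean over all test wells plus 3 SD, cut at about 32% in these data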;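 further: peak over basal fluorescence ratio per well then scaled between controls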
CHRM5 agonist: agonists of human muscarinic M5 receptor (CHRM5). activation, % at 3 µM. CHO-K1 hM5 cells, Fluo-8 calcium fluorescence; 0% DMSO wells, 100% maximal acetylcholine response. 360,000 compounds, 0.19% hits. P08912;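 active means activation above the run's mean over test compounds plus 3 SD, cut at about 23% in these data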;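 further: signal is peak over basal fluorescence ratio across the kinetic read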
CHRM5 antagonist: blocks acetylcholine activation of human M5 receptor. CHO-hM5 cells, Fluo-8 calcium fluorescence, ACh EC80. inhibition, % at 3 µM. 360,000 compounds, 0.59% hits. AID 624040;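 active means inhibition above a per-plate cutoff, the mean of that plate's test compounds plus 3 SD, cut at about 27% in these data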
CHRM5 PAM: CHRM5 positive allosteric modulation; P08912; CHO-K1 hM5, Fluo-8 calcium, ACh EC20 PAM; 0% = ACh EC20, 100% = ACh EC100; activation, % at 3 µM; 360,000 compounds, 0.3% hits;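 active means activation above the run cutoff, the mean activation of all test compounds plus 3 SD, cut at about 18% in these data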
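system = human M5 receptor in CHO-K1 cells | compound = one concentration, 3 µM final (nominal) | schedule = Post-acetylcholine fluorescence recording 140 s | signal = Fluo-8 calcium dye fluorescence, kinetic read | benchmarks = low control EC20 acetylcholine (0%), high control EC100 acetylcholine (100%) | repeats = singlicate, one well per test compound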
Of the large screens only hits and unclear results are named; the others gave an inactive call; ! = a repeat was not active. Only some compounds are listed: those with a hit (about 1.8% of all), similar ones and a draw of the others.

CCOC(=O)c1cnc2c(ccc3ccccc32)c1NCCN(C)C	none
O=C(/C=C/c1ccc(F)cc1)NC(=S)Nc1ccccc1C(=O)NC1CCCCC1	CHRM5 PAM 21
C=CCC1(C)C(=O)N(c2ccccc2)c2ccccc21 (stereo unspecified)	none
CN[C@H]1C[C@H]2c3cc(-c4ccccc4)ccc3CCN2C(=O)[C@H]1[C@H](C)O	none
Cc1ccc(S(=O)(=O)Nc2ccccc2C(=O)Nc2nc(-c3ccc(F)cc3)cs2)cc1	CHRM5 antagonist 37.8
COc1cc(C(=O)NCc2ccc(S(N)(=O)=O)cc2)ccc1OCC(=O)N1CCOCC1	none
CCOC(=O)C1=CC[C@@H](c2ccccc2)N(S(=O)(=O)c2ccc(C)cc2)[C@H]1c1ccc(C#N)cc1	none
CC(=O)Nc1ccc(S(=O)(=O)Nc2nc(C)nc3sc(C)c(C)c23)cc1	CHRM4 PAM 21
CCC(C)n1c(NC(=O)c2ccccc2)c(C#N)c2nc3ccccc3nc21 (stereo unspecified)	CHRM5 PAM 18.5
Cc1cc(OC(C)C(=O)NNC(=O)Nc2ccc(F)cc2F)cc(C)c1Cl (stereo unspecified)	none
O=C(NC(c1ccc(Cl)cc1)c1ccsc1)C1CCN(Cc2cccc(Cl)c2)CC1 (stereo unspecified)	none
O=C(NC1CC1)C1CC(=O)N(c2ccccc2)C1 (stereo unspecified)	CHRM5 antagonist 30
Cc1cc(C)nc(/N=C(\N)Nc2ccc(F)c([N+](=O)[O-])c2)n1	M4 ag 55
O=C(Nc1ccc(Cl)cc1)Nc1ccc(N2CCCC2)c(S(=O)(=O)Nc2ccccc2Cl)c1	CHRM5 antagonist 27.4
CC(C)CNC(=O)NC(=O)COc1ncnc2sccc12	CHRM4 PAM 28
COc1ccc(Br)cc1/C(C)=N/NC1=NCCN1	CHRM5 agonist 47, CHRM5 antagonist 30
CCOc1ccccc1NC(=O)c1cccc(N2C(=O)CCC2=O)c1	none
O=C(CO/N=C1\CCCc2nonc21)Nc1ccccc1Cl	CHRM4 antagonist 27
CCOCCCNC(=O)C(NC(=O)Cc1cccs1)c1ccc(C)cc1 (stereo unspecified)	CHRM4 PAM 21
CN(C)C=Nc1c(Br)cc(Br)c2nonc12	CHRM5 agonist 23.7
COc1ccc(NC(=O)C(C)Oc2ccc(/C(C)=N\O)cc2)cc1 (stereo unspecified)	CHRM5 agonist 27
COc1ccccc1NS(=O)(=O)c1ccc2oc(N)nc2c1	none
CCc1c(-c2ccccc2F)ncn1Cc1cccc(-c2ccccc2)c1	none
CC1CCCC(NC(=S)Nc2ccc(SC(F)F)cc2)C1C (stereo unspecified)	CHRM5 antagonist 31
CN(Cc1ccccc1O)CC1CCCN(CCc2ccc(Cl)cc2)C1 (stereo unspecified)	CHRM4 antagonist 37
CCN(CC)c1ncnc2c1ncn2[C@H]1CN(Cc2ccc(-c3ccccc3)cc2)C[C@@H](CO)O1	none
COc1ccc(-n2nc(C(=O)NCC(=O)Nc3cc(OC)c(OC)c(OC)c3)c3ccccc3c2=O)cc1OC	CHRM4 antagonist 27
CCN1CCN(C(=O)c2ccc(Cl)c(S(=O)(=O)N(C)c3ccccc3)c2)CC1	CHRM4 PAM 20
CC(C)CN1CCN(CCCOC(=O)Nc2cccc3ccccc23)CC1C (stereo unspecified)	none
COC(=O)c1ccccc1S(=O)(=O)N1CCC(C(=O)NCC2CCCO2)CC1 (stereo unspecified)	none
COc1cccc(-c2nc(C#N)c(N3CCN(C(=O)c4ccco4)CC3)o2)c1	CHRM4 PAM 22
Cc1ccsc1C(=O)N1CCN(S(=O)(=O)c2cccs2)CC1	none
COC(=O)[C@@]1(Cc2ccc(OC)cc2)[C@@H]2C(=CC(=O)[C@H]2CC(=O)C(=O)N2CCCC2)CN1C(=O)c1ccccc1	CHRM5 PAM 19
Cc1cccc(-c2nnc3n2N=C(c2ccccc2)CS3)c1	none
CC(C)(C)OC(=O)N1CCC[C@H]1C(=O)Nc1ccc(C#N)cc1	none
CN1CCN(CC#CCC(O)(c2ccccc2)C2CCCC2)CC1 (stereo unspecified)	none
COc1ccc(C(=O)/C=C2\C(=O)Nc3ccc(Br)cc32)cc1	CHRM4 antagonist 27
CC(C)C[C@H]1CN(CCCC[C@H]2CNC(=O)C(=O)N2CC2CCCCC2)C(=O)C(=O)N1CCc1ccccc1	none
CC(C)C1Cc2c(sc3c2c(=O)n(-c2ccccc2)c2n[nH]c(=S)n32)CO1 (stereo unspecified)	none
CN(C)CCC[C@]1(c2ccc(F)cc2)OCc2cc(C#N)ccc21	none
O=C(CNC(=O)N1CC(=O)Nc2ccccc21)NCCc1cccc(F)c1	CHRM4 PAM 19
COc1cc(CC(NC(C)=O)C(=O)NC2CCN(S(=O)(=O)c3ccc(NC(C)=O)cc3)CC2)cc(OC)c1 (stereo unspecified)	none
O=C(OCc1ccccc1)N1C=CCC[C@@H]1c1c(Cl)cccc1Br	none
O=C(Nc1cc(S(=O)(=O)N2CCOCC2)ccc1N1CCCC1)c1ccc2c(c1)S(=O)(=O)c1ccccc1C2=O	none
COc1cccc(CN(C)C(=O)COc2cccc3c2OC(C)(C)C3)c1OC	CHRM4 PAM 22
O=C(NCCCSc1ccccc1)c1cc(Br)ccc1O	CHRM5 antagonist 33
CCN(CC)CCCn1c(C)cc2c(c1=O)C(c1cc(OC)c(OC)cc1OC)C(C#N)=C(N)O2 (stereo unspecified)	CHRM4 antagonist 30
CCCCN(CCCC)/C(N)=N/c1nc(C)cc(C)n1	none
CCOC(=O)C1=CCN(S(=O)(=O)c2ccccc2Br)C1c1ccccc1 (stereo unspecified)	none
O=C(C=Cc1ccccc1)c1cccs1	none
CCc1ccc(CNC(=O)c2ccc3c(c2)NC(=O)C(N2CCOCC2)S3)cc1 (stereo unspecified)	none
COc1cccc(CN2CC(C(=O)NCCCn3ccnc3C)CCC2=O)c1 (stereo unspecified)	none
COC(=O)[C@]12CCCCC=C1N(Cc1ccco1)C(=O)[C@H](CC(=O)NCc1ccccc1)C2	none
O=C(NC(c1ccc(-c2ccccc2)cc1)c1cnccn1)C1CCN(CCCOc2ccccc2)CC1 (stereo unspecified)	M4 ag 36
CC(NC(=O)COC(=O)Cc1cccs1)c1ccc(F)cc1 (stereo unspecified)	none
COc1cccc(/C=N/NC(=O)C(=O)N2CCCCCC2)c1OC	none
N#CC1=C(SCC(=O)NC23CC4CC(CC(C4)C2)C3)NC(=O)C(C#N)C12CCCCC2 (stereo unspecified)	CHRM5 antagonist 29.1
Cc1ccc(C)c(N2C(=O)CN=C2Nc2ccccc2Cl)c1	CHRM4 PAM 21.7
